# Screening data as filed in PubChem.
# Most compounds without a hit are left out; they make up all but 0.99% or so of the library.
# Dyrk1A ADPGlo: rat Dyrk1A kinase inhibitors, primary screen, biochemical, single point, plate reader | inhibition, % at 12.5 µM | 0.43% of 310,000 active | ADP-Glo luminescence, NFATc1 peptide; in the data active means inhibition above about 50%;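 further: plate controls were vehicle with enzyme for no effect and no enzyme for full effect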
# GSK3beta inhib: human GSK3beta kinase inhibitors, primary screen, biochemical, cell-free homogeneous, HTS; AID 2097, 2009; GST-GSK3beta kinase, ADP-Glo luminescence, 60 min; active compounds read low; 0.038% of 300,000 active; activity score (negative = inhibition), % at 10 µM; Glycogen synthase kinase-3 beta (Homo sapiens), P49841;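 active means more than half of replicate wells score below -50%, meaning over 50% inhibition versus plate controls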;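 further: 0% = median DMSO wells and -100% = median GW8510 positive control wells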
# Target sequence (P49841 whole entry, looked up): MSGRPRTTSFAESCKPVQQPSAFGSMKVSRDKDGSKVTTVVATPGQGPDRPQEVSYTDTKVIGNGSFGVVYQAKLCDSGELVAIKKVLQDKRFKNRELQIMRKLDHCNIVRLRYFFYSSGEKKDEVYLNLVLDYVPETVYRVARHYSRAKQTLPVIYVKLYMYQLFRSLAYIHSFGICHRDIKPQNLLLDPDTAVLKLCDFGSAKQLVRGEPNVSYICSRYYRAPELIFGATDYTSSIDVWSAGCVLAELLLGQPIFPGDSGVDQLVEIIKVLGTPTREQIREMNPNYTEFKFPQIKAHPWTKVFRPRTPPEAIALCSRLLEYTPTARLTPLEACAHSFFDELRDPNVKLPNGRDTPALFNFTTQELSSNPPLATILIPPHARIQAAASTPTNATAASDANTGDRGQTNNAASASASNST
#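 Assay system: GST-fused GSK3beta enzyme, cell-free / Medium: Tris pH 7.5 buffer with MgCl2, DTT, BSA, heparin / Also added: peptide substrate plus 25 µM ATP (final) / Compound: 10 µM single point / Timing: kinase reaction with compound 60 min at room temperature / Detection: ADP-Glo luminescence / Benchmarks: DMSO neutral wells and GW8510 at 20 µM as positive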
# AI-2 QS mod: Vibrio harveyi AI-2 quorum sensing modulators, primary screen, JMH597 strain, luminescence/OD600 ratio. Vibrio harveyi JMH597 AI-2 luminescence/OD600 ratio, 9 h; active compounds read low; strain lacks LuxN and CqsS sensors; 0 = neutral-control median. activity change, % at 7.5 µM. 0.4% of 300,000 active; in the data active means activity change below about -75%, passing the limit was not always enough;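 further: luminescence divided by OD600 gain over 9 h not by final OD600 alone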
# STK33 inh: inhibitors of purified STK33 kinase, primary screen, biochemical, ADP-Glo luminescence, homogeneous, cell-free; Serine/threonine-protein kinase 33 (Homo sapiens), Q9BYT3; MBP phosphorylation; inhibition, % at 10 µM; 0.073% of 320,000 active; AID 2661, 2010;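 active means inhibition at or above 25%, using the most active replicate where run in duplicate; inactive means inhibition below 25%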
# Rce1 inhib: yeast Rce1p protease inhibitors, primary screen, biochemical, fluorescence, cell-free homogeneous; CAAX prenyl protease 2 (Saccharomyces cerevisiae (strain ATCC 204508 / S288c)), Q03530; yeast membranes, quenched prenylated peptide cleavage fluorescence; calls only; 0.27% of 290,000 active;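 active means fall in fluorescence gain of 50% or more versus controls, with final raw signal at or below 3038400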;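 further: plate controls were neutral control wells for no effect and wells lacking membranes for full effect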
# GSK3A inh: blockers of GSK3A enzyme activity – biochemical, luminescence, cell-free homogeneous, HTS, primary screen | GSK-3 alpha kinase, ADP-Glo luminescence, 60 min | inhibition, % at 10 µM | 0.1% of 320,000 active;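 active means more than half of replicates show inhibition above 20%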;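 further: GST-tagged GSK-3 alpha with peptide substrate and 25 µM ATP; 0% = DMSO neutral wells and 100% = GW8510 positive control wells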
# ADP-Glo artifact: ADP-Glo luciferase interference without Dyrk1A, dose response, artefact control for Dyrk1A inhibitor project, biochemical, luminescence, cherry-pick, set 02; 1,300 tested, under 10 active; AID 588348, 2011; shares compounds with Dyrk1A ADPGlo; ADP-Glo luciferase artifact assay, no Dyrk1A; AC50, µM (highest dose often 12 µM), inactives show at the top dose activity change, negative = inhibition;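 active means fitted half-maximal dose AC50 no more than ten times the top valid tested dose, with luminescence dropping as dose rises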
# Numbers without * were called inactive; i = inactive; ? = inconclusive; / = no result shown.
SMILES,Dyrk1A ADPGlo,GSK3beta inhib,AI-2 QS mod,STK33 inh,Rce1 inhib,GSK3A inh,ADP-Glo artifact
CCCn1cnc2scc(-c3ccc(OC)cc3)c2c1=O,60.1*,-2.7,39.4,1.5,i,9.2,3.1%
COc1ccccc1Nc1nc(NCCC(C)C)nc(N)c1[N+](=O)[O-],/,-12.7,19.2,-4.2,i,16.1,/
O=C(Nc1cccnc1)c1ccc(Br)s1,9.7,5.1,8.1,1.4,i,-0.1,/
COc1cccc(NC(=O)C(C)N2C(=O)c3ccccc3C2=O)c1 (stereo not drawn),-0.9,3.5,-18.0,-2.2,i,-3.7,/
Cc1ccnc(Nc2nc(-c3ccc(O)c(O)c3)cs2)c1,54.1*,/,/,10.0,/,8.3,6.0%
COC(=O)C1=C(C(=O)OC)C(c2cc(Br)ccc2O)c2sc(=O)[nH]c2S1 (stereo not drawn),63.3*,/,/,0.5,/,21.7,9.4%
Cn1nc(-c2ccccn2)nc2c(=O)n(C)c(=O)nc1-2,80.7*,-27.7,-92.4*,-1.5,i,8.9,7.3%
CCCc1nc2c(=O)n(C)c(=O)nc-2n(C)n1,64.6*,/,/,/,/,/,6.2%
C=CCn1c(SCC(=O)N(CC)C2CCS(=O)(=O)C2)nc2cc(C(=O)O)ccc2c1=O (stereo not drawn),/,/,/,-0.6,/,3.2,/
Cc1cc(/C=C2\Sc3ccccc3N2C)cc(C)[n+]1CC1CCCO1 (stereo not drawn),2.4,/,/,/,/,/,/
COc1ccc(CCN2CC(C(=O)NCCN3CCOC3=O)CCC2=O)cc1 (stereo not drawn),-1.8,-0.7,9.9,0.0,i,0.6,/
Cc1cc(=O)oc2ccc(OC(=O)c3cccc(S(=O)(=O)N4CCOCC4)c3)cc12,54.1*,-0.7,30.3,0.6,i,1.5,5.3%
CC[C@@](C)(NS(=O)(=O)OCC(Cl)(Cl)Cl)c1ccccc1,56.8*,0.0,10.8,0.1,i,-0.1,6.3%
O=C(Nc1nc2ccc(Cl)cc2s1)C1CCCO1 (stereo not drawn),76.2*,-4.1,33.2,8.6,i,0.8,8.9%
O=C1NC(=S)SC1=Cc1ccc(F)cc1,83.5*,/,/,/,/,/,11.3%
O=c1[nH]c(=O)n(C2C[C@H](O)[C@@H](CO)O2)cc1C(F)(F)F (stereo partly drawn),-5.2,/,/,-1.0,/,-2.2,/
O=[N+]([O-])c1ccc2c(c1)C(=NO)c1cc(F)ccc1-2,68.5*,/,/,/,/,/,11.5%
COc1cccc2cc(C(=O)NC(C)c3ccccc3)c(=O)oc12 (stereo not drawn),0.1,1.5,9.0,0.9,i,1.7,/
CNC(=S)/N=C/NOCc1ccc(Cl)cc1Cl,4.2,-1.8,8.0,-1.1,i,-3.8,/
CN(C)CCNc1ccc(CO)c2oc3ccc(O)cc3c(=O)c12,52.4*,/,/,/,/,/,6.2%
CN(C)S(=O)(=O)c1ccc(Cl)c(NC(=O)C2CCN(S(=O)(=O)c3cccs3)CC2)c1,0.7,/,/,0.4,/,0.5,/
Nc1nc(N)c2c(ccc3nccc32)[nH]1,55.0*,-2.5,8.8,0.9,?,-0.3,8.3%
CCOc1ccc(Br)cc1S(=O)(=O)NCC(c1ccc(OC)cc1)N1CCOCC1 (stereo not drawn),-1.7,/,/,/,/,/,/
Cc1ccc(Nc2cc(C)c3c(O)cccc3n2)cc1C,39.2,-2.8,-16.0,4.0,i,-0.9,/
CC1CN(S(=O)(=O)c2cc(C(=O)NCCC3=CCCCC3)ccc2Cl)CC(C)O1 (stereo not drawn),-5.3,-1.7,21.7,-0.9,i,0.5,/
